In ChEMBL document CHEMBL3351900, “Conjugation of a nonspecific antiviral sapogenin with a specific HIV fusion inhibitor: a promising strategy for discovering new antiviral therapeutics” (J Med Chem, 2014):
Converted amounts (≈) assume the structure as drawn. The source made the active and inactive calls. No cut-off for these calls is given here. Square brackets hold non-standard residues; d marks the D form. Peptide text beside a SMILES is read from it. * marks the point of attachment. X1 = C=CCOC(=O)[C@]12CC[C@@H](C(=C)C)[C@@H]1[C@H]1CC[C@@H]3[C@@]4(C)CC[C@H](OC(=O)CCc5cn(CC(=O)*)nn5)C(C)(C)[C@@H]4CC[C@@]3(C)[C@]1(C)CC2; βAla = NCCC(=O)O

How the values were obtained:
[1] = test system: Human immunodeficiency virus 1; experiment: Antiviral activity against HIV1 3B infected in human MT2 cells assessed as inhibition of viral entry compound treated at 200 nM at 6 hrs post infection measured 3 to 4 days post infection by time-of-addition assay
[2] = Cytotoxicity against human MT2 cells after 4 days by XTT assay; type: cell-based
Summary of the method: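 MT-2 cells (5 × 10⁵/mL) mixed with equal volumes of graded conjugate concentrations and held at 37 °C for 4 days. XTT (1 mg/mL) with 0.02 μM phenazine methosulfate added for 4 h, then A450 read. CC50 calculated from the dose–response.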

[3] = test system: Human immunodeficiency virus 1; experiment: Antiviral activity against T20-sensitive HIV1 NL4-3 harboring gp41 D36G mutant infected in human MT2 cells; type: functional, organism-based
Summary of the method: (§1)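 MT-2 cells (1 × 10⁴) infected with 100 TCID₅₀ virus with or without peptides at graded concentrations. Culture supernatants collected on day 4 postinfection; p24 antigen quantified by ELISA. Percent inhibition and EC₅₀ calculated; tested in triplicate, mean ± standard deviation.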

[4] = Half life in rat liver homogenate at 8 ug/ml; type: ADME, tissue-based
[5] = test system: Human immunodeficiency virus 1; experiment: Ratio of EC50 for T20-resistant HIV1 NL4-3 harboring gp41 D36G/V38A mutant infected in human MT2 cells to EC50 for T20-sensitive HIV1 NL4-3 harboring gp41 D36G mutant infected in human MT2 cells; type: functional
Summary of the method: (§2)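 MT-2 cells (1 × 10⁴) infected with 100 TCID₅₀ of HIV-1 NL4-3 gp41 mutant virus with or without peptide at graded concentrations. Culture supernatants collected on day 4 postinfection and p24 antigen measured by ELISA. Percent inhibition and EC₅₀ calculated, triplicate, mean ± standard deviation. Fold change = EC₅₀ against each mutant divided by EC₅₀ against the D36G strain.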

[6] = test system: Human immunodeficiency virus 1; experiment: Ratio of EC50 for T20-resistant HIV1 NL4-3 harboring gp41 D36G/N42T/N43K mutant infected in human MT2 cells to EC50 for T20-sensitive HIV1 NL4-3 harboring gp41 D36G mutant infected in human MT2 cells; type: functional
Summary of the method: as §2

Rattus norvegicus [7] = experiment: AUC (0 to t) in rat at 4 mg/kg, iv administered as single dose; type: ADME, organism-based, Plasma; set-up: dose 4 mg/kg, route intravenous; conditions: in vivo
Summary of the method: (§3)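 Rats given one intravenous dose of 4 mg/kg. Peptide measured in plasma over time. Parameters (AUC(0−t), MRT(0−t), t1/2, Vd, Cmax) derived by model-independent analysis.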

Rattus norvegicus [8] = experiment: Half life in rat at 4 mg/kg, iv at 4 mg/kg, iv administered as single dose; type: ADME, organism-based; conditions: in vivo
Summary of the method: as §3

[9] = Solubility of the compound in pure water by UV spectrophotometry; type: physicochemical
Summary of the method: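 About 1 mg of peptide dissolved in 10 μL water or PBS and centrifuged. Supernatant concentration of the tyrosine-containing conjugate determined from UV absorbance at 280 nm.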

[10] = test system: Human immunodeficiency virus 1; experiment: Ratio of EC50 for T20-resistant HIV1 NL4-3 harboring gp41 D36G/V38A/N42T mutant infected in human MT2 cells to EC50 for T20-sensitive HIV1 NL4-3 harboring gp41 D36G mutant infected in human MT2 cells; type: functional
Summary of the method: as §2

[11] = Half life of the compound at 8 ug/ml by proteinase K digestion assay; type: ADME
[12] = Mean residence time in rat at 4 mg/kg, iv administered as single dose; type: ADME, organism-based; set-up: dose 4 mg/kg, route intravenous; conditions: in vivo
Summary of the method: as §3

[13] = Half life in rat kidney homogenate at 8 ug/ml; type: ADME, tissue-based
[14] = test system: Human immunodeficiency virus 1; experiment: Antiviral activity against T20-resistant HIV1 NL4-3 harboring gp41 D36G/V38A mutant infected in human MT2 cells; type: functional, organism-based
Summary of the method: as §1

Rattus norvegicus [15] = experiment: Cmax in rat at 4 mg/kg, iv administered as single dose; type: ADME, organism-based; set-up: dose 4 mg/kg, route intravenous; conditions: in vivo
Summary of the method: as §3

[16] = Volume of distribution in rat at 4 mg/kg, iv administered as single dose; type: ADME, organism-based; set-up: dose 4 mg/kg, route intravenous; conditions: in vivo
Summary of the method: as §3

[17] = test system: Human immunodeficiency virus 1; experiment: Ratio of EC50 for T20-resistant HIV1 NL4-3 harboring gp41 D36G/V38A/N42D mutant infected in human MT2 cells to EC50 for T20-sensitive HIV1 NL4-3 harboring gp41 D36G mutant infected in human MT2 cells; type: functional
Summary of the method: as §2

[18] = Selectivity index, ratio of CC50 for human MT2 cells to EC50 for HIV1 3B infected in human MT2 cells; type: toxicity, cell-based; conditions: read-out: Ratio CC50/EC50
[19] = target: GP41 (Human immunodeficiency virus 1) (UniProt Q76270); experiment: Ratio of EC50 for HIV1 gp41-induced cell-cell fusion between viral envelope expressing human HL2/3 cells to CD4/CCR5 receptor expressing TZM-bl cells with wash out to EC50 for HIV1 gp41-induced cell-cell fusion between viral envelope expressing human HL2/3 cells to CD4/CCR5 receptor expressing TZM-bl cells; type: cell-based
Summary of the method: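 Peptides preincubated with TZM-bl cells at 37 °C for 1 h, with or without washing away unbound peptide. EC50 compared between washed and unwashed cells, giving the n-fold change. Triplicates, mean ± SD.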

[20] = test system: Human immunodeficiency virus 1; experiment: Ratio of EC50 for T20-resistant HIV1 NL4-3 harboring gp41 D36G/V38E/N42S mutant infected in human MT2 cells to EC50 for T20-sensitive HIV1 NL4-3 harboring gp41 D36G mutant infected in human MT2 cells; type: functional
Summary of the method: as §2

[21] = test system: Human immunodeficiency virus 1; experiment: Antiviral activity against T20-resistant HIV1 NL4-3 harboring gp41 D36G/N42T/N43K mutant infected in human MT2 cells; type: functional, organism-based
Summary of the method: as §1

[22] = test system: Human immunodeficiency virus 1; experiment: Antiviral activity against HIV1 BaL infected in human […] cells assessed as inhibition of viral replication; type: functional, organism-based; conditions: Human immunodeficiency virus 1, BaL
Summary of the method: as §1

[23] = test system: Human immunodeficiency virus 1; experiment: Antiviral activity against HIV1 3B infected in human MT2 cells assessed as inhibition of viral entry compound treated at 100 nM at 1 hr post infection measured 3 to 4 days post infection by time-of-addition assay
[24] = test system: Human immunodeficiency virus 1; experiment: Antiviral activity against T20-resistant HIV1 NL4-3 harboring gp41 D36G/V38A/N42T mutant infected in human MT2 cells; type: functional, organism-based
Summary of the method: as §1

[25] = test system: Human immunodeficiency virus 1; experiment: Antiviral activity against HIV1 3B infected in human MT2 cells assessed as inhibition of viral p24 antigen production by ELISA; type: functional, organism-based; conditions: Human immunodeficiency virus 1, 3B
Summary of the method: as §1

[26] = test system: Human immunodeficiency virus 1; experiment: Antiviral activity against T20-resistant HIV1 NL4-3 harboring gp41 D36G/V38A/N42D mutant infected in human MT2 cells; type: functional, organism-based
Summary of the method: as §1

[27] = test system: Human immunodeficiency virus 1; experiment: Antiviral activity against T20-resistant HIV1 NL4-3 harboring gp41 D36G/V38E/N42S mutant infected in human MT2 cells; type: functional, organism-based
Summary of the method: as §1

**Q.** With `Cc1cn([C@H]2C[C@H](N=[N+]=[N-])[C@@H](CO)O2)c(=O)[nH]c1=O` as the molecule, how does the inhibition [1] read?
**A.** Its inhibition is “Active”.

**Q.** For `C=CCOC(=O)[C@]12CC[C@@H](C(=C)C)[C@@H]1[C@H]1CC[C@@H]3[C@@]4(C)CC[C@H](OC(=O)CCc5cn(CC(=O)NCCCC[C@H](NC(=O)CCNC(=O)[C@H](CC(C)C)NC(=O)[C@H](CC(C)C)NC(=O)[C@H](CCC(=O)O)NC(=O)[C@H](CCC(N)=O)NC(=O)[C@H](CCC(=O)O)NC(=O)[C@H](CC(N)=O)NC(=O)[C@H](CCCCN)NC(=O)[C@H](CCC(=O)O)NC(=O)[C@H](CCC(N)=O)NC(=O)[C@H](CCC(N)=O)NC(=O)[C@H](CC(N)=O)NC(=O)[C@H](CCC(N)=O)NC(=O)[C@H](CO)NC(=O)[C@H](CCC(=O)O)NC(=O)[C@H](CCC(=O)O)NC(=O)[C@@H](NC(=O)[C@H](CC(C)C)NC(=O)[C@H](CO)NC(=O)[C@H](Cc6cnc[nH]6)NC(=O)[C@@H](NC(=O)[C@H](CC(C)C)NC(=O)[C@H](CO)NC(=O)[C@@H](NC(=O)[C@H](Cc6ccc(O)cc6)NC(=O)[C@H](CC(N)=O)NC(=O)[C@H](CC(N)=O)NC(C)=O)[C@@H](C)O)[C@@H](C)CC)[C@@H](C)CC)C(N)=O)nn5)C(C)(C)[C@@H]4CC[C@@]3(C)[C@]1(C)CC2` (Ac-NNYTSLIHSLIEESQNQQEKNEQELL[βAla]K(X1)-NH2), which CC50 at 96 h [2] is on record?
**A.** The CC50 at 96 h was 14300 nM.

**Q.** What about the EC50 [3] of the same molecule?
**A.** The EC50 was 29.2 nM.

**Q.** What about the half-life at 8 ug/ml [4] of the same molecule?
**A.** Its half-life at 8 ug/ml is 48.9 min.

**Q.** And the “Ratio EC50” value [5]?
**A.** Its value is 4.6.

**Q.** And the “Ratio EC50” value [6]?
**A.** The value was 6.5.

**Q.** And the AUCt (Rattus norvegicus [7])?
**A.** The AUCt was 101 µg·h/mL.

**Q.** And the t1/2 (Rattus norvegicus [8])?
**A.** Its t1/2 is 188 min.

**Q.** And the solubility [9]?
**A.** Its solubility is 18.2 mg/mL (≈ 4.55 mM).

**Q.** And the “Ratio EC50” value [10]?
**A.** Its value is 10.

**Q.** And the half-life at 8 ug/ml [11]?
**A.** The half-life at 8 ug/ml was 54.3 min.

**Q.** And the MRT [12]?
**A.** The MRT was 191 min.

**Q.** What about the half-life at 8 ug/ml [13] of the same molecule?
**A.** Its half-life at 8 ug/ml is 35.9 min.

**Q.** And the EC50 [14]?
**A.** Its EC50 is 135 nM.

**Q.** What about the Cmax (Rattus norvegicus [15]) of the same molecule?
**A.** Its Cmax is 40400 ng/mL.

**Q.** What about the Vd [16] of the same molecule?
**A.** Its Vd is 0.17 L/kg.

**Q.** And the “Ratio EC50” value [17]?
**A.** Its value is 1.2.

**Q.** What about the selectivity ratio [18] of the same molecule?
**A.** Its selectivity ratio is 3350.

**Q.** What about the Ratio EC50 [19] of the same molecule?
**A.** Its Ratio EC50 is 11.

**Q.** What about the “Ratio EC50” value [20] of the same molecule?
**A.** Its value is 11.

**Q.** And the EC50 [21]?
**A.** Its EC50 is 192 nM.

**Q.** And the EC50 [22]?
**A.** The EC50 was 6.9 nM.

**Q.** What about the inhibition [23] of the same molecule?
**A.** Its inhibition is “Active”.

**Q.** What about the EC50 [24] of the same molecule?
**A.** The EC50 was 308 nM.

**Q.** What about the EC50 [25] of the same molecule?
**A.** Its EC50 is 4.28 nM.

**Q.** And the EC50 [26]?
**A.** Its EC50 is 34.4 nM.

**Q.** And the EC50 [27]?
**A.** Its EC50 is 322 nM.
